Reference: ChEMBL document CHEMBL1122366, “Potential antiatherosclerotic agents. 3. Substituted benzoic and non benzoic acid analogues of cetaben” (1983)

Columns and labels:
[1] = test system: Rattus norvegicus; assay: In vivo sterol lowering activity when dosed as 0.03 % of the diet; format: functional
Method in brief: (§1)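 Normal rats were dosed in the diet. Serum sterol and triglyceride levels were measured and expressed as the mean percent of control values. Significance versus control was reported at p < 0.05, 0.01 and 0.001.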

[2] = test system: Rattus norvegicus; assay: In vivo sterol lowering activity at dose of 0.10 % of the diet; format: functional; method in brief: as §1
[3] = test system: Rattus norvegicus; assay: In vivo triglyceride lowering activity when dosed as 0.01 % of the diet; format: functional; method in brief: as §1
[4] = test system: Rattus norvegicus; assay: In vivo triglyceride lowering activity when dosed at 0.03 % of the diet; format: functional; method in brief: as §1
[5] = biological target: T1, Sterol O-acyltransferase 1 (Rattus norvegicus) (UniProt O70536); assay: In vitro inhibition of acyl coenzyme A:cholesterol acyltransferase; parameters: concentration or dose not given beside the values; conditions: concentration not given here
T1 sequence (whole entry): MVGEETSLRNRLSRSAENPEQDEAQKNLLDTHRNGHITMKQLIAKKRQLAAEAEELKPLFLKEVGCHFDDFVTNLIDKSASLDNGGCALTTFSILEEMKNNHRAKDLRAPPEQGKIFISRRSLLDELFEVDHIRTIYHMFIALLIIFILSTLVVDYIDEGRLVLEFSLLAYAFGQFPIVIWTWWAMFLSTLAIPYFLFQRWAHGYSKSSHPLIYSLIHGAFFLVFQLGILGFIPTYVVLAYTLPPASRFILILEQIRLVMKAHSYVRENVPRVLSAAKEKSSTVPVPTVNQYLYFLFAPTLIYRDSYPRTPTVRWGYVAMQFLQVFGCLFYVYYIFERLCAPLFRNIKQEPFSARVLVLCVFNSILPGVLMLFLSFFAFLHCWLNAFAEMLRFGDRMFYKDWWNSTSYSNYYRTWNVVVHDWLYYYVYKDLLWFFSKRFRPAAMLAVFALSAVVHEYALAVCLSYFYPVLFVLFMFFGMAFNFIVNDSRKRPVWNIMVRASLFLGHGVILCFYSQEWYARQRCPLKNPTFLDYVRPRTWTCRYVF
Method in brief: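 Enzyme fatty acyl-CoA:cholesterol acyltransferase (ACAT), assayed in vitro at a single drug concentration of 5.2 μg/mL. The value is the mean percent inhibition of enzyme activity.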

[6] = test system: Rattus norvegicus; assay: In vivo sterol lowering activity when dosed as 0.01 % of the diet; format: functional; method in brief: as §1
[7] = test system: Rattus norvegicus; assay: In vivo triglyceride lowering activity dosed at 0.10 % of the diet.; format: functional; method in brief: as §1

CCCCCCCCCCCCCCCCNc1ncc(C(=O)O)cn1
serum sterol level, percent of control [1]: 108%
serum sterol level, percent of control [2]: 114%
serum triglyceride level, percent of control [3]: 89%
serum triglyceride level, percent of control [4]: 94%
inhibition [5]: < 21%
serum sterol level, % of control [6]: 108%
serum triglyceride, percent of control [7]: 93%

CCCCCCCCCCCCCCCCNc1ccc(C(=O)CC(=O)O)cc1
serum sterol level, percent of control [1]: 100%
serum sterol level, percent of control [2]: 104%
serum triglyceride level, percent of control [3]: 80%
serum triglyceride level, percent of control [4]: 90%
inhibition [5]: < 28%
serum sterol level, % of control [6]: 105%
serum triglyceride, percent of control [7]: 100%

CCCCCCCCCCCCCCCCNc1ccc(CCC(=O)OCC)cc1
serum sterol level, percent of control [1]: 89%
serum sterol level, percent of control [2]: 84%
serum triglyceride level, percent of control [3]: 96%
serum triglyceride level, percent of control [4]: 88%
inhibition [5]: 7%
serum sterol level, % of control [6]: 89%
serum triglyceride, percent of control [7]: <45%

CCCCCCCCCCCCCCCCNc1ccc(C(=O)O)cc1C
serum sterol level, percent of control [1]: 92%
serum sterol level, percent of control [2]: <91%
serum triglyceride level, percent of control [3]: 75%
serum triglyceride level, percent of control [4]: 96%
inhibition [5]: 1%
serum sterol level, % of control [6]: 94%
serum triglyceride, percent of control [7]: 101%

CCCCCCCCCCCCCCCCNc1ccc(C2=NCCCO2)cc1
serum sterol level, percent of control [1]: 100%
serum sterol level, percent of control [2]: <87%
serum triglyceride level, percent of control [3]: 99%
serum triglyceride level, percent of control [4]: 127%
inhibition [5]: 2%
serum sterol level, % of control [6]: 97%
serum triglyceride, percent of control [7]: <68%

CCCCCCCCCCCCCCCCNc1ccc(C(=O)[O-])c(C(=O)[O-])c1.[Na+].[Na+]
serum sterol level, percent of control [1]: 105%
serum sterol level, percent of control [2]: 101%
serum triglyceride level, percent of control [3]: 110%
serum triglyceride level, percent of control [4]: 85%
inhibition [5]: 63%
serum sterol level, % of control [6]: 100%
serum triglyceride, percent of control [7]: <67%

CCCCCCCCCCCCCCCCNc1ccc(C(=O)NS(=O)(=O)c2ccc([N+](=O)[O-])cc2)cc1
serum sterol level, percent of control [1]: 94%
serum sterol level, percent of control [2]: <82%
serum triglyceride level, percent of control [3]: 92%
serum triglyceride level, percent of control [4]: <79%
inhibition [5]: < 43%
serum sterol level, % of control [6]: 105%
serum triglyceride, percent of control [7]: 108%

Br.CCCCCCCCCCCCCCCCNc1ccc(OC(C)=O)cc1
serum sterol level, percent of control [1]: 95%
serum sterol level, percent of control [2]: 91%
serum triglyceride level, percent of control [3]: 108%
serum triglyceride level, percent of control [4]: 146%
inhibition [5]: 12%
serum sterol level, % of control [6]: 92%
serum triglyceride, percent of control [7]: 117%

CCCCCCCCCCCCCCCCNc1ccc(C(=O)CC(=O)OCC)cc1
serum sterol level, percent of control [1]: <83%
serum sterol level, percent of control [2]: <85%
serum triglyceride level, percent of control [3]: 71%
serum triglyceride level, percent of control [4]: <53%
inhibition [5]: 2%
serum sterol level, % of control [6]: 105%
serum triglyceride, percent of control [7]: <30%

CCCCCCCCCCCCCCCCNc1ccc(C(=O)NCC(=O)O)cc1
serum sterol level, percent of control [1]: 87%
serum sterol level, percent of control [2]: <77%
serum triglyceride level, percent of control [3]: 76%
serum triglyceride level, percent of control [4]: <70%
inhibition [5]: < 64%
serum sterol level, % of control [6]: <77%
serum triglyceride, percent of control [7]: <48%

CCCCCCCCCCCCCCCCNc1ccc(C(=O)C(C)(C)C(=O)OCC)cc1
serum sterol level, percent of control [1]: 103%
serum sterol level, percent of control [2]: 90%
serum triglyceride level, percent of control [3]: 101%
serum triglyceride level, percent of control [4]: <65%
inhibition [5]: 0%
serum sterol level, % of control [6]: 94%
serum triglyceride, percent of control [7]: 101%

CCCCCCCCCCCCCCCCNc1ccc(C(=O)C(C)C(=O)OCC)cc1 (configuration not stated)
serum sterol level, percent of control [1]: 87%
serum sterol level, percent of control [2]: <73%
serum triglyceride level, percent of control [3]: 87%
serum triglyceride level, percent of control [4]: 88%
inhibition [5]: 21%
serum sterol level, % of control [6]: 100%
serum triglyceride, percent of control [7]: <66%

CCCCCCCCCCCCCCCCNc1ccc(C(=O)NC(=O)c2ccccc2)cc1
serum sterol level, percent of control [1]: <80%
serum sterol level, percent of control [2]: <75%
serum triglyceride level, percent of control [3]: 76%
serum triglyceride level, percent of control [4]: <66%
inhibition [5]: 0%
serum sterol level, % of control [6]: 91%
serum triglyceride, percent of control [7]: <58%

CCCCCCCCCCCCCCCCNc1ccc(C(=O)OCC)c(C(=O)OCC)c1
serum sterol level, percent of control [1]: 99%
serum sterol level, percent of control [2]: 90%
serum triglyceride level, percent of control [3]: 86%
serum triglyceride level, percent of control [4]: 93%
inhibition [5]: < 37%
serum sterol level, % of control [6]: 98%
serum triglyceride, percent of control [7]: <72%

CCCCCCCCCCCCCCCCNc1ccc(SCC(=O)O)cc1
serum sterol level, percent of control [1]: 97%
serum sterol level, percent of control [2]: 93%
serum triglyceride level, percent of control [3]: 72%
serum triglyceride level, percent of control [4]: 110%
inhibition [5]: < 22%
serum sterol level, % of control [6]: 92%
serum triglyceride, percent of control [7]: 100%

CCCCCCCCCCCCCCN(CC)c1ccc(C(=O)O)cc1
serum sterol level, percent of control [1]: 98%
serum sterol level, percent of control [2]: 88%
serum triglyceride level, percent of control [3]: 90%
serum triglyceride level, percent of control [4]: 92%
inhibition [5]: < 38%
serum sterol level, % of control [6]: 93%
serum triglyceride, percent of control [7]: 80%

CCCCCCCCCCCCCCCCNc1ccc(C(=O)OCC2CO2)cc1 (configuration not stated)
serum sterol level, percent of control [1]: <75%
serum sterol level, percent of control [2]: <75%
serum triglyceride level, percent of control [3]: <74%
serum triglyceride level, percent of control [4]: <60%
inhibition [5]: 13%
serum sterol level, % of control [6]: 92%
serum triglyceride, percent of control [7]: <53%

CCCCCCCCCCCCCCCCN(C=O)c1ccc(C(=O)OCC)cc1
serum sterol level, percent of control [1]: 117%
serum sterol level, percent of control [2]: 96%
serum triglyceride level, percent of control [3]: 102%
serum triglyceride level, percent of control [4]: 90%
inhibition [5]: 9%
serum sterol level, % of control [6]: 101%
serum triglyceride, percent of control [7]: 75%

CCCCCCCCCCCCCCCCNc1ccc(C(=O)OC2CCCCO2)cc1 (configuration not stated)
serum sterol level, percent of control [1]: <76%
serum sterol level, percent of control [2]: <74%
serum triglyceride level, percent of control [3]: 108%
Diet [4]: 98%
inhibition [5]: 0%
serum sterol level, % of control [6]: 91%
serum triglyceride, percent of control [7]: <54%

CCCCCCCCCCCCCCCCNc1ccc(C(=O)NCCC(=O)O)cc1
serum sterol level, percent of control [1]: 93%
serum sterol level, percent of control [2]: <86%
serum triglyceride level, percent of control [3]: 99%
serum triglyceride level, percent of control [4]: 78%
inhibition [5]: 49%
serum sterol level, % of control [6]: <90%
serum triglyceride, percent of control [7]: <55%

CCCCCCCCCCCCCCCCNc1ccc(C2OCCO2)cc1
serum sterol level, percent of control [1]: <77%
serum sterol level, percent of control [2]: <71%
serum triglyceride level, percent of control [3]: 100%
serum triglyceride level, percent of control [4]: 82%
inhibition [5]: 0%
serum sterol level, % of control [6]: <85%
serum triglyceride, percent of control [7]: <47%
